Key:
[1] = type: in vivo; details: 20 mg/kg ip or po, mice
hERG = hERG (Homo sapiens, UniProt Q12809); assay: Psychoactive Drug Screening Program hERG binding; details: PDSP
CREB phosphorylation = assay: pCREB:tCREB ratio in forebrain by ELISA; type: in vivo, mice; details: 5a alone 20 mg/kg ip or po, 1, 2 or 12 h
PC12 cells [2] = assay: Oxygen glucose deprivation; type: cell-based; details: PC12-OGD primary assay, 1, 10, 25 μM
In short: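 PC12 cells (passage 12–14, undifferentiated) were plated overnight in serum-containing DMEM/F12. They were deprived of glucose and oxygen for 1.5 h (glucose-free HBSS, argon, 37 °C). The medium was then replaced with growth medium containing test compound (1, 10, 25 µM) or DMSO for 24 h. MTT (0.5 mg/mL) was added for 4 h and dissolved in DMSO, with absorbance read at 540 nm. Viability is % change versus vehicle control; mean ± SEM, n = 3, triplicate experiments; ANOVA with Dunnett's test.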

sGC signaling = assay: PC12-OGD assay with co-incubation of the sGC inhibitor ODQ, MTT readout; type: cell-based; details: ODQ 10 μM
In short: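 This was the PC12 OGD protocol (90 min glucose-free HBSS under argon at 37 °C, then 24 h in growth medium with test compound), with ODQ (10 µM) co-incubated. Viability was read by MTT (0.5 mg/mL, 4 h, DMSO-solubilised, 540 nm) relative to vehicle control. Mean ± SEM, n = 3, duplicate experiments; one-way ANOVA with Dunnett's test.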

PC12 cells [3] = assay: LC-MS/MS study of cell permeability; type: in vitro ADME; details: 25 μM, 24 h, control and OGD-treated PC12 cells
In short: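 PC12 cells (1×10^6) were given 1.5 h OGD under argon at 37 °C, or kept without OGD on a control plate. They were then exposed to 25 µM test compound or vehicle for 24 h. Medium was collected, and cytosol was taken by lysis in HEPES/NP-40 buffer for 15 min at 0 °C and centrifuged. Samples were diluted in 2% formic acid and spiked with an analogue internal standard. Analysis was positive-ESI UPLC-MS/MS, with MRM peak areas normalised to the internal standard.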

PC12 cells [4] = assay: NO production as NO2− in the primary assay; type: cell-based
PC12 cells [5] = assay: OGD neuroprotection concentration response, PrestoBlue; type: cell-based; details: 50 μM, OGD-exposed PC12 cells
In short: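 Undifferentiated PC12 cells (passage 12–14) were plated overnight in DMEM/F12 with 5% FBS and 5% HS. They were given 1.5 h OGD in glucose-free HBSS under argon at 37 °C. Fresh growth medium with test compound (0.1, 1, 5, 10, 25, 50 µM) or DMSO followed, for 24 h at 37 °C. PrestoBlue (10%) was added for 30 min, and fluorescence was read at 560/590 nm. Results are % change versus vehicle control; non-OGD plates were included.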

[6] = Reactivity analysis with N-acetyl cysteine, HPLC-PDA; type: physicochemical; details: 250 μM compound, N-acetyl cysteine 5 mM, PBS 50 mM pH 7.4, 37 °C, 2 and 12 h
In short: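 Test compound (250 µM) or N-ethylmaleimide (250 µM) was incubated with or without N-acetylcysteine (5 mM) in 50 mM PBS, pH 7.4, at 37 °C. Aliquots were taken at 2 and 12 h and analysed by HPLC-PDA. Peak areas at each analyte's UV λmax gave the relative abundance of remaining starting material.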

[7] = system: GABAA, serotonin receptors, dopamine receptors, and muscarinic and nicotinic acetylcholine receptors; assay: Psychoactive Drug Screening Program radioligand binding panel; details: PDSP, Supplementary Table 2
delta opioid receptor = delta opioid receptor (Homo sapiens, UniProt P41143); assay: Psychoactive Drug Screening Program binding, delta opioid receptor; details: PDSP
[8] = system: benzodiazepine (BZP) rat brain site; assay: Psychoactive Drug Screening Program binding, benzodiazepine; details: PDSP
male C57BL/6 mice = assay: Step-through passive avoidance; type: in vivo; details: scopolamine 1 mg/kg ip 30 min prior to training alone (negative control); vehicle-treated 270 ± 29 s; mean ± SEM

Sequence of hERG (Q12809 whole entry): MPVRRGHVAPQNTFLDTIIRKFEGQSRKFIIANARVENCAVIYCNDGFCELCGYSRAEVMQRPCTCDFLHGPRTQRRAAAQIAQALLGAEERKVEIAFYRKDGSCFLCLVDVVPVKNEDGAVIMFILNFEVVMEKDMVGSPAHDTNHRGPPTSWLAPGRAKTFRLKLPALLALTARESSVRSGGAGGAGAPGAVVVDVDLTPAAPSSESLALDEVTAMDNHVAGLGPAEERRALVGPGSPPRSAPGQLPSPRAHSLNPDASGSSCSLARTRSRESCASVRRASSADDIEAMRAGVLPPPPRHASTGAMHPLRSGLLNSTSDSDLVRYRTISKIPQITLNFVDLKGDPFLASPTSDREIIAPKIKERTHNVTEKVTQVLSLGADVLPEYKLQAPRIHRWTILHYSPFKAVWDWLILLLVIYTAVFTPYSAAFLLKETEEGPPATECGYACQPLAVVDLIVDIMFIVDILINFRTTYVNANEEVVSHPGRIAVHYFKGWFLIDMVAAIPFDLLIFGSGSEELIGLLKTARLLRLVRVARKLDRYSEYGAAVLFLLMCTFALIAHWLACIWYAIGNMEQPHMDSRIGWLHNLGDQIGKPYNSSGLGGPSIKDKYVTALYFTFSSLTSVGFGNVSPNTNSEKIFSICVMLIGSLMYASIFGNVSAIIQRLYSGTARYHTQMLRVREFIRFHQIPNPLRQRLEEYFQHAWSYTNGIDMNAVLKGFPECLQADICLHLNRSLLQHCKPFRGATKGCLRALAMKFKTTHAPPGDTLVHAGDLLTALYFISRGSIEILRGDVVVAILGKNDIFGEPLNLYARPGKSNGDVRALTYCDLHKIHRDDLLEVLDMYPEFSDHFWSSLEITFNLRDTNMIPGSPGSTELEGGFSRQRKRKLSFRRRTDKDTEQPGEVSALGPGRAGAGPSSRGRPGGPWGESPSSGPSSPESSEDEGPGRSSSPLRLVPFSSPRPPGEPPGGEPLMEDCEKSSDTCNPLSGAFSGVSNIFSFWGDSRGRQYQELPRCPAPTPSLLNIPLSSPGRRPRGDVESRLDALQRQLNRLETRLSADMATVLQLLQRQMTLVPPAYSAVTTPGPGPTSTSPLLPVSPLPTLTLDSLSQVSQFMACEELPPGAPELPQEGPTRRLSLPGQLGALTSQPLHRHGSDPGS
Sequence of delta opioid receptor (P41143 whole entry): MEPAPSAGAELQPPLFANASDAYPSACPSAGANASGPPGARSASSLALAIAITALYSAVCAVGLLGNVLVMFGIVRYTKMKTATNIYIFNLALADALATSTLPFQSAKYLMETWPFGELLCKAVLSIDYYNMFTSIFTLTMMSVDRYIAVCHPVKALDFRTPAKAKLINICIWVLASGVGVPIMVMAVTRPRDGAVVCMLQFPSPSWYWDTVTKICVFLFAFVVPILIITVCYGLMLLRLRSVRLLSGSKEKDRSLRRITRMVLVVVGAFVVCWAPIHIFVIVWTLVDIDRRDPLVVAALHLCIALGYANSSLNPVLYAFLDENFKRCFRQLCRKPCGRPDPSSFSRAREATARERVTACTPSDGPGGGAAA

CC1CCN(Cc2no[n+]([O-])c2-c2ccc(F)cc2)CC1 [Furoxan 5a, 3-(4-Fluorophenyl)-4-((4-methylpiperidin-1-yl)methyl)-1,2,5-oxadiaozle 2-Oxide]
presence in forebrain and plasma after 12 h [1]: detectable levels after 12 h
hERG binding (hERG): No hERG binding was observed
effect on pCREB (pCREB:tCREB ratio), forebrain (CREB phosphorylation): no effect on pCREB was observed
neuroprotection (in words) (PC12 cells [2]): noticeable neuroprotective activity
neuroprotective effects on co-incubation with ODQ (sGC signaling): completely blocked
distribution between media (supernatant) and cytosol (PC12 cells [3]): found in greatest amounts in the cytosol
NO production in the form of NO2− (PC12 cells [4]): negligible NO production
toxicity at the highest concentration tested (PC12 cells [5]): no toxicity was observed
reactivity with excess thiol [6]: negligible reactivity
interference with radioligand binding, receptor panel [7]: does not interfere with binding of any radioligands for all receptors screened

CC1CCN(Cc2no[n+]([O-])c2-c2ccc(Br)cc2)CC1 [Furoxan 5c, 3-(4-Bromophenyl)-4-((4-methylpiperdin-1-yl)methyl)-1,2,5-oxadiazole 2-Oxide]
neuroprotection (in words) (PC12 cells [2]): noticeable neuroprotective activity

CC1CCN(Cc2no[n+]([O-])c2-c2ccc(OC(F)F)cc2)CC1 [Furoxan 5d, 3-(4-(Difluoromethoxy)phenyl)-4-((4-methylpiperidin-1-yl)-methyl)-1,2,5-oxadiazole 2-Oxide]
neuroprotection (in words) (PC12 cells [2]): noticeable neuroprotective activity

[2H]C1([2H])CC(C)CC([2H])([2H])N1Cc1no[n+]([O-])c1-c1ccc(F)cc1 [Furoxan 7a, 3-(4-Fluorophenyl)-4-((4-methylpiperidin-1-yl-2,2,6,6-d4)methyl)-1,2,5-oxadiazole 2-Oxide]
inhibition of binding at the delta opioid receptor (delta opioid receptor): significantly inhibited binding
inhibition of binding at the benzodiazepine (BZP) rat brain site [8]: significantly inhibited binding
neuroprotection (in words) (PC12 cells [2]): no neuroprotective effects
distribution between media (supernatant) and cytosol (PC12 cells [3]): found in greatest amounts in the cytosol

CCN1C(=O)C=CC1=O [NEM, N-ethylmaleimide, reference compound]
reactivity with excess thiol [6]: complete reaction

CN1[C@@H]2C[C@@H](OC(=O)[C@H](CO)c3ccccc3)C[C@H]1[C@@H]1O[C@@H]12 [Scopolamine]
latency to enter the dark compartment 24 h after training (male C57BL/6 mice): 63.5 ± 30 s

Reference: publication PMC6344890 (Journal of medicinal chemistry, 2018)
